From ChEMBL document CHEMBL1135464, “3-Aryl-2-quinolone derivatives: synthesis and characterization of in vitro and in vivo antitumor effects with emphasis on a new therapeutical target connected with cell migration” (J Med Chem, 2002)

How the values were obtained:
LoVo = test: Cytotoxicity measured on LoVo colon cell line using MTT colorimetric assay; type: functional, cell-based; settings: Homo sapiens
Outline: (§1)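 Human tumour lines from ATCC were grown at 37 °C in sealed dishes in MEM with 5% FCS. Cells were seeded at 40000 cells/mL in 96-well plates and left 24 h to plate. Each drug was then tested at six concentrations from 10^-5 to 10^-9 M. Growth was read by colorimetric MTT assay.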

Mus musculus [1] = test: Evaluated in vivo for maximum tolerated dose (MTD/4) using MXT mouse mammary adenocarcinoma model
T-24 = test: Cytotoxicity against T24 bladder cell lines using MTT colorimetric assay; type: functional, cell-based; settings: Homo sapiens; outline: as §1
HCT-15 [2] = test: Cytotoxicity against HCT-15 colon cell line using MTT colorimetric assay; type: functional, cell-based; settings: Homo sapiens; outline: as §1
T47D [3] = test: Cytotoxicity against Breast cancer cell line T-47D using MTT colorimetric assay; type: functional, cell-based; settings: Homo sapiens; outline: as §1
J82 = test: Cytotoxicity against J82 bladder cell lines using MTT colorimetric assay; type: functional, cell-based; settings: Homo sapiens; outline: as §1
MCF7 = test: Cytotoxicity against Breast cancer cell line MCF-7 using MTT colorimetric assay; type: functional, cell-based; settings: Homo sapiens; outline: as §1
U-87 MG = test: Cytotoxicity against U-87 MG glioblastomas using MTT colorimetric assay; type: functional, cell-based, U-87MG ATCC; settings: Homo sapiens; outline: as §1
U373 MG = test: Cytotoxicity against U-373 MG glioblastomas using MTT colorimetric assay; type: functional, cell-based, U-373MG ATCC; settings: Homo sapiens; outline: as §1
A-427 = test: Cytotoxicity against A-427 nonsmall lung cell line using MTT colorimetric assay; type: functional, cell-based; settings: Homo sapiens; outline: as §1
PC-3 = test: Cytotoxicity against prostate cell line PC-3 using MTT colorimetric assay; type: functional, cell-based; settings: Homo sapiens; outline: as §1
A 172 = test: Cytotoxicity against A-172 glioblastomas using MTT colorimetric assay; type: functional, cell-based; settings: Homo sapiens; outline: as §1
Mus musculus [4] = test: Evaluated in vivo for maximum tolerated dose (MTD/2) with Doxorubicin (DOX) using MXT mouse mammary adenocarcinoma model; type: functional
Outline: (§2)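 MXT-HS hormone-sensitive mammary adenocarcinoma maintained by monthly s.c. transplantation in 6-week-old female B6D2F1 mice. Doses are set as fractions of the MTD. Drugs given i.p.; ETO and DOX 9 times, the quinolone 20 times. Nine mice per group. Tumor area (mm2) is the product of the two largest perpendicular caliper diameters, measured weekly. Mean ± SEM; Mann-Whitney test.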

A549 = test: Cytotoxicity against A549 nonsmall lung cell line using MTT colorimetric assay; type: functional, cell-based; settings: Homo sapiens; outline: as §1
Mus musculus [5] = test: Evaluated in vivo for maximum tolerated dose (MTD/4) with Doxorubicin (DOX) using MXT mouse mammary adenocarcinoma model; type: functional; outline: as §2
[6] = Evaluated in vivo for maximum tolerated dose and found to be nontoxic; type: ADME, organism-based
HCT-15 [7] = test: Cytotoxicity against HCT-15 colon cell line using MTT colorimetric assay at 1x 10 E-5; type: functional, cell-based; settings: Homo sapiens; outline: as §1
T47D [8] = test: Cytotoxicity against Breast cancer cell line T-47D using MTT colorimetric assay at 1x 10 E-5; type: functional, cell-based; settings: Homo sapiens; outline: as §1
Mus musculus [9] = test: Evaluated in vivo for maximum tolerated dose (MTD/4) using MXT mouse mammary adenocarcinoma model; remark: listed apart in the source
Mus musculus [10] = test: Evaluated in vivo for maximum tolerated dose (MTD/2) using MXT mouse mammary adenocarcinoma model ( highly toxic)
Mus musculus [11] = test: Evaluated in vivo for maximum tolerated dose (MTD/8) using MXT mouse mammary adenocarcinoma model
Mus musculus [12] = test: Evaluated in vivo for maximum tolerated dose (MTD/16) using MXT mouse mammary adenocarcinoma model ( ineffective); type: ADME, organism-based; outline: as §2
Mus musculus [13] = test: Evaluated in vivo for maximum tolerated dose (MTD16) using MXT mouse mammary adenocarcinoma model; type: functional; outline: as §2
Mus musculus [14] = test: Evaluated in vivo for maximum tolerated dose (MTD/2) using MXT mouse mammary adenocarcinoma model; type: functional; outline: as §2
Mus musculus [15] = test: Evaluated in vivo for maximum tolerated dose (MTD/8) using MXT mouse mammary adenocarcinoma model; type: functional; outline: as §2
Mus musculus [16] = test: Evaluated in vivo for maximum tolerated dose (MTD/4) using MXT mouse mammary adenocarcinoma model; type: functional; outline: as §2

Row | SMILES | IC50 (LoVo) [µM] | IC50 (T-24) [µM] | IC50 (HCT-15 [2]) [µM] | IC50 (T47D [3]) [µM] | IC50 (J82) [µM] | IC50 (MCF7) [µM] | IC50 (U-87 MG) [µM] | IC50 (U373 MG) [µM] | IC50 (A-427) [µM] | IC50 (PC-3) [µM] | IC50 (A 172) [µM] | IC50 (A549) [µM] | MTD [6] [mg/kg] | other results
1 | COc1ccc(-c2cc3c(OC)cc(OC)cc3n(CCc3nnn[nH]3)c2=O)cc1 | > 10 | > 10 | > 10 | > 10 | > 10 | > 10 | > 10 | > 10 | > 10 | > 10 | > 10 | > 10 | 160 | MTD/8 (Mus musculus [1]): 20 mg/kg; MTD/2 (Mus musculus [4]): 80 mg/kg; MTD/4 (Mus musculus [5]): 40 mg/kg
2 | COC(=O)CCn1c(=O)c(-c2ccc(OC)cc2)cc2c(OC)cc(OC)cc21 | > 10 | > 10 |  | > 10 | > 10 | > 10 | > 10 | > 10 | > 10 | > 10 | > 10 | > 10 | 160 | IC50 (HCT-15 [7]): > 10 µM
3 | COc1ccc(-c2cc3c(OC)ccc(OC)c3nc2O)cc1 | > 10 | > 10 | > 10 |  | > 10 | > 10 | > 10 | > 10 | > 10 | > 10 | > 10 | > 10 | 160 | IC50 (T47D [8]): > 10 µM
4 | COc1cc([C@@H]2c3cc4c(cc3[C@@H](O[C@@H]3O[C@@H]5CO[C@@H](C)O[C@H]5[C@H](O)[C@H]3O)[C@H]3COC(=O)[C@H]23)OCO4)cc(OC)c1O [ETOPOSIDE] |  |  |  |  |  |  |  |  |  |  |  |  |  | MTD/4 (Mus musculus [9]): 20 mg/kg; MTD/2 (Mus musculus [10]): 40 mg/kg; MTD/8 (Mus musculus [11]): 10 mg/kg; MTD/16 (Mus musculus [12]): 5 mg/kg
5 | COc1cccc2c1C(=O)c1c(O)c3c(c(O)c1C2=O)C[C@@](O)(C(=O)CO)C[C@@H]3O[C@H]1C[C@H](N)[C@H](O)[C@H](C)O1 [DOXORUBICIN] |  |  |  |  |  |  |  |  |  |  |  |  |  | MTD/16 (Mus musculus [13]): 0.63 mg/kg; MTD/2 (Mus musculus [14]): 5 mg/kg; MTD/8 (Mus musculus [15]): 1.25 mg/kg; MTD/4 (Mus musculus [16]): 2.5 mg/kg
